Shown are actives, neighbours in structure and some others; about 2.1% of the full set was active somewhere.
MT stabilize HCS: microtubule stabilizers in HeLa cells; % tubulin-high responders, % at 10 µM; HeLa tubulin immunostaining HCS, 24 h; share of cells brighter than vehicle mean+2SD; 200,000 compounds, 0.83% hits; AID 2205;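 active = plate Z-score above 3 for both tubulin-high and condensed-nucleus cell shares, with cell loss under 80%, at 10 µM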;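 also: anti alpha tubulin signal scored within the nucleus-defined area of each cell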
bCat nuc transl: beta-catenin nuclear translocation modulation; HeLa beta-catenin nuclear translocation, immunofluorescence imaging; nuclear translocation activity, % at 5 µM; 190,000 compounds, 0.3% hits;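 active = nuclear translocation activity above 50% at 5 µM, with a well cell count of 50 or more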;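 also: per-cell ratio of nuclear to cytoplasmic median beta-catenin stain intensity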
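Test system: human HeLa cells, native beta-catenin. Compound dosing: 5 µM primary single dose, 0.1% DMSO, 0.02–20 µM confirmation series. Incubation: compound exposure 24 h at 37°C. Detection: beta-catenin immunostaining with DAPI counterstain, 20x imaging, 6 fields/well. Read-out basis: Nuclear/cytoplasmic beta-catenin signal ratio, % activation.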
IEC-6 cytotox: kills IEC-6 intestinal cells in KLF5 counter-screen. IEC-6 cytotoxicity, luminescence viability. inhibition, % at 5 µM. 290,000 compounds, 0.78% hits; in the data active = inhibition above about 22%
BaF3 parental: parental Ba/F3 viability inhibition as JAK2V617F counter-screen; 220,000 compounds, 1.1% hits; CellTiter-Glo ATP luminescence; inhibition, % at 5.6 µM;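 active = inhibition above a per-campaign cutoff, the mean inhibition of all tested compounds plus 3 SD, cut at about 27% in these data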
Ba/F3 V617F tox: reduce viability of Ba/F3 cells dependent on JAK2V617F; 220,000 compounds, 1.1% hits; inhibition, % at 5.6 µM; AID 1446; Ba/F3 EpoR-JAK2V617F viability, ATP luminescence;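 active = inhibition above the campaign mean plus 3 SD over all tested compounds, cut at about 24% in these data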;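 also: cytokine-independent growth of Ba/F3 cells driven by EpoR plus mutant JAK2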
KLF5 inh: inhibitors of KLF5 expression. 290,000 compounds, 0.23% hits. DLD-1 KLF5 promoter-luciferase reporter, luminescence. AID 1700. inhibition, % at 5 µM;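 active = inhibition above a per-plate limit of that plate's mean compound inhibition plus 3 SD, cut at about 60% in these data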;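 also: higher means less KLF5 promoter-driven luciferase light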
BaF3 parental 2: counter-screen for JAK2V617F inhibitors: parental Ba/F3 viability inhibitors | shares compounds with Ba/F3 V617F tox | CellTiter-Glo luminescence; cells kept alive by added IL-3 | inhibition, % at 5.6 µM | 580 compounds, 31% hits | AID 1520;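 active = cell growth inhibition above the hit limit set in the earlier mutant JAK2 cell screen, cut at about 27% in these data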
JAK2V617F conf: confirmation: loss of viability in JAK2V617F-dependent Ba/F3 cells. shares compounds with Ba/F3 V617F tox. Ba/F3 EpoR-JAK2V617F viability, CellTiter-Glo luminescence. inhibition, % at 5.6 µM. 580 compounds, 66% hits. AID 1521;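 active = mean inhibition above the hit cutoff derived in the earlier primary screen, cut at about 25% in these data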;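 also: higher means lower luminescence from reduced cell ATP and viability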
Of the large screens only hits and unclear results are named; the others gave an inactive call (follow-up assays come after a bar, where shown).

OCCSc1nnc(Nc2ccccc2)s1	Ba/F3 V617F tox 65 | BaF3 parental 2 inactive | JAK2V617F conf inactive
COc1ccc(Cn2cnc3c(N)c(C)c(C)cc32)cc1	none
CCN(Cc1cc2ccccc2[nH]c1=O)C(=O)C1CCCCC1	none
CC(=O)Nc1ccc(NC(=O)C(C)OC(=O)CCc2nc3ccccc3s2)cc1 (configuration not stated)	none
Cc1cc(C)cc(NC(=O)CSc2nnc(CN3CCOCC3)n2C)c1	Ba/F3 V617F tox 95 | BaF3 parental 2 inactive | JAK2V617F conf inactive
CCOc1ccc(OCC)c(NC(=O)C2CCN(c3cnccn3)CC2)c1	none (no result: MT stabilize HCS, bCat nuc transl, BaF3 parental, Ba/F3 V617F tox)
O=C(Nc1ccccc1)c1cnc2ccccc2n1	Ba/F3 V617F tox 103 | BaF3 parental 2 inactive | JAK2V617F conf inactive
CC(C)c1cc(C(=O)N2CCCC(CCC(=O)N3CCN(c4ccccn4)CC3)C2)no1 (configuration not stated)	Ba/F3 V617F tox 32.1 (no result: MT stabilize HCS) | BaF3 parental 2 inactive | JAK2V617F conf inactive
Cc1ccc(C(=O)n2c(N)nc3ccccc32)cc1	Ba/F3 V617F tox 50.7 | BaF3 parental 2 inactive | JAK2V617F conf inactive
CCN(Cc1ccc(OC)c(F)c1)C(=O)CCl	Ba/F3 V617F tox 39 | BaF3 parental 2 inactive | JAK2V617F conf 96
COc1ccccc1N1CCc2c(C)nc3c(OC)cccc3c21	Ba/F3 V617F tox 45 | BaF3 parental 2 inactive | JAK2V617F conf 50
CN(C)CCNC(=S)Nc1ccc(Br)cc1	none
Cc1ccc(NC(=O)CC2COc3ccccc3O2)cc1 (configuration not stated)	none
CC(=O)COc1cc(C)cc2oc(=O)cc(-c3ccccc3)c12	none
O=S(=O)(c1cnc(Cl)c(Cl)c1)N1CCc2ccccc21	Ba/F3 V617F tox 25 (no result: MT stabilize HCS) | BaF3 parental 2 inactive | JAK2V617F conf 59
C#CCOCCOCCOCCNc1nc(N2CCN(C(=O)[C@H](Cc3cc4ccccc4[nH]3)n3cc([C@@H](N)C(C)CC)nn3)CC2)nc(N2CCN(C(=O)[C@H](Cc3cc4ccccc4[nH]3)n3cc([C@@H](N)CC(C)C)nn3)CC2)n1 (some centres not stated)	none
CN1/C(=C/C=N/n2cnnc2)C(C)(C)c2ccccc21	none (no result: bCat nuc transl)
NC(=O)c1ccc(NC(=O)CSc2nncn2-c2ccccc2)cc1	none (no result: MT stabilize HCS, bCat nuc transl, BaF3 parental, Ba/F3 V617F tox)
C=CCN=c1scc(C)n1/N=C/c1ccc(O)c(O)c1	Ba/F3 V617F tox 62 | BaF3 parental 2 37 | JAK2V617F conf 86
CC(C)C1C(C#N)=C(N)Oc2n[nH]c(-c3ccc4ccccc4c3)c21 (configuration not stated)	MT stabilize HCS 32.5, Ba/F3 V617F tox 33.0 | BaF3 parental 2 inactive | JAK2V617F conf 67.6
Cc1ccc2c(CC(=O)NCc3ccco3)coc2c1C	MT stabilize HCS 41.3, bCat nuc transl 113.8, Ba/F3 V617F tox 34.6 | BaF3 parental 2 inactive | JAK2V617F conf inactive
O=C(CSc1ccc2nnc(-c3ccncc3)n2n1)Nc1nccs1	none
Cc1ccc(N(CC(O)COCc2ccco2)S(=O)(=O)c2ccc(C)cc2)cc1 (configuration not stated)	none
CCCC(=O)N(C1CC(C)C(C#N)(C#N)C1(C#N)C#N)N(C)C (configuration not stated)	Ba/F3 V617F tox 46 (no result: MT stabilize HCS) | BaF3 parental 2 inactive | JAK2V617F conf 62
Cc1cccn2cc(COc3ccc(-c4ccccc4)cc3)nc12	Ba/F3 V617F tox 48.0 | BaF3 parental 2 42.6 | JAK2V617F conf 43.2
N/C(=N\OC(=O)c1cccc(Br)c1)c1ccc(Br)cc1	Ba/F3 V617F tox 35.0 | BaF3 parental 2 inactive | JAK2V617F conf inactive
O=C(O)C1CCN(S(=O)(=O)c2cccc3cccnc23)CC1	none (no result: MT stabilize HCS, bCat nuc transl, BaF3 parental, Ba/F3 V617F tox)
COc1cccc(NC(=O)CCCCCn2nnc3ccccc3c2=O)c1	none (no result: MT stabilize HCS, bCat nuc transl, BaF3 parental, Ba/F3 V617F tox)
CN1CCN(CCCN(Cc2cccs2)C(=S)Nc2ccc(Cl)cc2)CC1	Ba/F3 V617F tox 34 | BaF3 parental 2 28 | JAK2V617F conf 46
Cc1ccccc1OCC(O)Cn1c(=N)n(Cc2ccccc2)c2ccccc21 (configuration not stated)	Ba/F3 V617F tox 48 (no result: MT stabilize HCS) | BaF3 parental 2 inactive | JAK2V617F conf 53
COCCNC(=O)COC(=O)c1cccnc1SC	none (no result: bCat nuc transl)
Fc1ccc(CSc2ncnc3sc4c(c23)CCCC4)cc1	Ba/F3 V617F tox 99.4 | BaF3 parental 2 inactive | JAK2V617F conf inactive
COc1cc(C(=O)Nc2ccc3c(c2)Cc2ccccc2-3)cc(OC)c1OC	none
CC(C)C1C(C#N)=C(N)Oc2n[nH]c(-c3cccs3)c21 (configuration not stated)	none
CCc1ccc2oc(C(=O)N3CCN(c4ccc(OC)cc4)CC3)cc(=O)c2c1	none (no result: MT stabilize HCS, bCat nuc transl, BaF3 parental, Ba/F3 V617F tox)
CC1=CC(C)C2(CO)COC(c3ccccc3O)C1C2C (configuration not stated)	Ba/F3 V617F tox 58 | BaF3 parental 2 inactive | JAK2V617F conf inactive
C#CCSc1nsc(SCC#C)c1C#N	Ba/F3 V617F tox 45 | BaF3 parental 2 inactive | JAK2V617F conf 72
Cc1cc(/C=C2/C(=O)N(C)C(=S)N2C)ccc1N1CCCC1	none
COc1ccc(-c2cc(C(=O)Nc3cc(C)nn3-c3ccccc3)no2)cc1	none
N#C/C(=C\c1ccc(-c2cccc([N+](=O)[O-])c2)o1)C(=O)Nc1nc(-c2cccs2)cs1	none (no result: MT stabilize HCS)
O=C(Nc1cc(S(=O)(=O)N2CCCCC2)ccc1Cl)c1ccccc1NS(=O)(=O)c1ccc(F)cc1	Ba/F3 V617F tox 28 | BaF3 parental 2 70 | JAK2V617F conf 79
CC(=O)/C(=N\Nc1ccccc1)Sc1nncn1C	none
Cc1c(C(=O)N2CCN(c3ccccc3)CC2)oc2c(F)cccc12	none (no result: MT stabilize HCS, bCat nuc transl, BaF3 parental, Ba/F3 V617F tox)
CCCC1O[C@@H]2CC3C4CCC5=CC(=O)C=C[C@]5(C)C4C(OC(C)=O)C[C@]3(C)[C@]2(C(=O)COC(C)=O)O1 (some centres not stated)	Ba/F3 V617F tox 25 | BaF3 parental 2 inactive | JAK2V617F conf 28
O=C(NCCCN1CCOCC1)c1cc(-c2ccc(F)cc2)no1	none (no result: MT stabilize HCS, bCat nuc transl, BaF3 parental, Ba/F3 V617F tox)
COc1ccnc2c1c(=O)n(Cc1ccccc1Cl)c(=O)n2C	none (no result: MT stabilize HCS, bCat nuc transl, BaF3 parental, Ba/F3 V617F tox)
O=S(=O)(c1cnc(Cl)c(Cl)c1)N1CCCc2ccccc21	none
COc1ccc(CCNC(=O)C(NS(=O)(=O)c2ccc3c(c2)CCN3C(C)=O)C(C)C)cc1OC (configuration not stated)	Ba/F3 V617F tox 65.4 | BaF3 parental 2 inactive | JAK2V617F conf inactive
